ChEMBL document CHEMBL4261499, “Chiral disubstituted piperidinyl ureas: a class of dual diacylglycerol lipase-α and ABHD6 inhibitors” (Medchemcomm, 2017)

Assays:
[1] = target: T1, Diacylglycerol lipase-alpha (Mus musculus) (UniProt Q6WQJ1); test: Inhibition of MB064 labelling of DAGLalpha in mouse brain homogenates at 10 uM pretreated for 30 mins followed by MB064 addition and measured after 20 mins by activity based protein profiling assay relative to control; type: tissue-based
T1 sequence (whole entry): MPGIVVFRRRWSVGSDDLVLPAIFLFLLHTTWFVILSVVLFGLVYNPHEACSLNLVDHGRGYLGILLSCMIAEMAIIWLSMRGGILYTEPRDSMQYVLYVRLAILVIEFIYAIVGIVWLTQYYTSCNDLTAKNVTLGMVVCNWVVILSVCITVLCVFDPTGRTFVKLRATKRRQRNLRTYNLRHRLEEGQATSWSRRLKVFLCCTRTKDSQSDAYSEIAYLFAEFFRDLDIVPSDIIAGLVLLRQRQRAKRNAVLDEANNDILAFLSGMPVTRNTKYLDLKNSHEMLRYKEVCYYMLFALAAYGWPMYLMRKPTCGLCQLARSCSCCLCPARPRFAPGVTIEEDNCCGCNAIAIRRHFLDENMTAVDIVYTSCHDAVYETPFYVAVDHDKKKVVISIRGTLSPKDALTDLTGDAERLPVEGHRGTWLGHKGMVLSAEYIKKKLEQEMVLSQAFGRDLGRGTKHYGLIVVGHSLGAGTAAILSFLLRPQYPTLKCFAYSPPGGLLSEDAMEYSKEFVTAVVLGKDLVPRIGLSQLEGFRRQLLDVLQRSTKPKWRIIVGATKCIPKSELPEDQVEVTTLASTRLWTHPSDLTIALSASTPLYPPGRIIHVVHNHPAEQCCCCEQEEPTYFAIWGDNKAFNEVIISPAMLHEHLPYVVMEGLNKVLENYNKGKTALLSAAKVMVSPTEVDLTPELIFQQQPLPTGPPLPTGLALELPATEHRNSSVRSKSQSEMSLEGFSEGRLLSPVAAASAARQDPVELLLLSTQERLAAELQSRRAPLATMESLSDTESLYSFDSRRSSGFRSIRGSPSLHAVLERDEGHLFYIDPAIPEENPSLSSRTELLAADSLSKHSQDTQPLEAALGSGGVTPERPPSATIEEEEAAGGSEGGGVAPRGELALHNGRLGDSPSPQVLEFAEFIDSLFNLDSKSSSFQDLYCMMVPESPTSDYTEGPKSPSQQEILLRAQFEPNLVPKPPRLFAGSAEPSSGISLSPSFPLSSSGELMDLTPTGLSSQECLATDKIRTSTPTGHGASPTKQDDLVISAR
How it was run: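 Mouse brain membrane proteome preincubated 30 min with inhibitor (10 μM), then labelled with MB064 probe (0.25 μM, 20 min). Readout by gel-based competitive ABPP. Band intensities corrected for protein loading per lane from Coomassie staining. Means ± SEM, n = 3.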

[2] = target: T2, Diacylglycerol lipase-alpha (Homo sapiens, UniProt Q9Y4D2); test: Inhibition of recombinant human DAGLalpha expressed in HEK293 cells using PNP-butyrate as substrate pretreated for 20 to 30 mins followed by substrate addition measured every 60 secs for 20 mins by colorimetric method; type: cell-based
T2 sequence (Q9Y4D2 whole entry): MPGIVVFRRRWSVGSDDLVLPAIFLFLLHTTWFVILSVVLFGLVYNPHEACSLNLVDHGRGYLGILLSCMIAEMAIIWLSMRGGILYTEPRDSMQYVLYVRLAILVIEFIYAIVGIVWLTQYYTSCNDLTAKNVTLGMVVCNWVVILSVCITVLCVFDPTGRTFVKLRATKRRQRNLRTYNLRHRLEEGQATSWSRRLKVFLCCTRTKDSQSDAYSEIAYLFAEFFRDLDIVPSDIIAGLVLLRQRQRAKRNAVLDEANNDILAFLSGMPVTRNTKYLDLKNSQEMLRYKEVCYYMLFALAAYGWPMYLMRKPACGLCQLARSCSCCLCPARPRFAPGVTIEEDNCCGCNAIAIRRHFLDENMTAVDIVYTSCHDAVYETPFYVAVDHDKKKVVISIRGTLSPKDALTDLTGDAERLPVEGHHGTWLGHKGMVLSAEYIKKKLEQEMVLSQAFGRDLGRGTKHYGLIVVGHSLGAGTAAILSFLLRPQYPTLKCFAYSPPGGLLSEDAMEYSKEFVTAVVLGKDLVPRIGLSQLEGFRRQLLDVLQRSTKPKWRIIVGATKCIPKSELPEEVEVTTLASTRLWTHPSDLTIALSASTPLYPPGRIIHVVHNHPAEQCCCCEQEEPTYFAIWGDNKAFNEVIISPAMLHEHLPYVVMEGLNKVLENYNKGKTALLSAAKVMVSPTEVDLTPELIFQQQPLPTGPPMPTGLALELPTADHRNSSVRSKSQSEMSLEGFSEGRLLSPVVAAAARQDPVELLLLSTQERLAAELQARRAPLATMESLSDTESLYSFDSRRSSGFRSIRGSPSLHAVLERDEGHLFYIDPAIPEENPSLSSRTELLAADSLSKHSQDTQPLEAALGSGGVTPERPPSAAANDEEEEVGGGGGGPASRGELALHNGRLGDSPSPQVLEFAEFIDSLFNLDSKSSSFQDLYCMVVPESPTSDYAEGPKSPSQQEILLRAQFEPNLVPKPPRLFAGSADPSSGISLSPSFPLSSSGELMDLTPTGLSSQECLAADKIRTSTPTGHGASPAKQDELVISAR
How it was run: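 Membrane fraction from HEK293T cells transiently transfected with human DAGLα (PEI transfection, harvested at 72 h). Membranes used at 0.05 μg μL-1 final protein in 50 mM HEPES pH 7.2. Colorimetric readout of para-nitrophenylbutyrate hydrolysis. pIC50 ± SEM.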

[3] = target: T3, Monoacylglycerol lipase ABHD6 (Homo sapiens, UniProt Q9BV23); test: Inhibition of recombinant human ABHD6 expressed in HEK293 cells by AmplifuTM red dye based fluorescence assay; type: cell-based
T3 sequence (Q9BV23 whole entry): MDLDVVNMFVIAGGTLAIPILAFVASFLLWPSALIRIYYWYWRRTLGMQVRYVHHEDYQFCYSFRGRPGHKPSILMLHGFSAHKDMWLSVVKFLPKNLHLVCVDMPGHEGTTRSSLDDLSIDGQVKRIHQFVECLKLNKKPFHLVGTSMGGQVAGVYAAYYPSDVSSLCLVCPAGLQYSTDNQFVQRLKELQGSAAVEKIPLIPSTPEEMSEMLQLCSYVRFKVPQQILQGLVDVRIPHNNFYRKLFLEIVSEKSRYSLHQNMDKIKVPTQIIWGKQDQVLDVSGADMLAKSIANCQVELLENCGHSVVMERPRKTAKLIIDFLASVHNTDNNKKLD
How it was run: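 Membranes from transiently transfected HEK293T cells expressing human ABHD6, 40 μg mL-1 final protein. Real-time coupled fluorescence assay with natural substrate 2-AG (25 μM). Glycerol released is detected via glycerol kinase, glycerol-3-phosphate oxidase and HRP (0.2 U mL-1 each), 0.125 mM ATP and 10 μM Amplifu Red. Assay contains 5% DMSO and 0.5% acetonitrile. pIC50 ± SEM.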

| Compound | inhibition [1] [%] | IC50 [2] [nM] | IC50 [3] [nM] |
| --- | --- | --- | --- |
| O=C(N1CCC=C[C@@H]1COCc1ccccc1)n1cc(-c2ccccc2)nn1 | 89 | 158 | 158 |
| O=C(N1CCC=C[C@@H]1COCc1ccccc1)n1cc(-c2ccc([N+](=O)[O-])cc2)nn1 | 95 | 15.8 | 31.6 |
| O=C(N1C[C@@H](O)C=C[C@@H]1COCc1ccccc1)n1cc(-c2ccc(-c3ccccc3)cc2)nn1 | 85 | 31.6 | 10 |
| O=C(N1CCC=C[C@@H]1COCc1ccccc1)n1cc(-c2ccc(Br)cc2)nn1 | 93 | 15.8 | 15.8 |
| O=C(N1CCCC[C@@H]1COCc1ccccc1)n1cc(-c2ccc(-c3ccccc3)cc2)nn1 | 96 | 79.4 | 3.16 |
| O=C(N1CCC=C[C@@H]1COCc1ccccc1)n1cc(-c2ccc(Oc3ccccc3)cc2)nn1 | 93 | 25.1 | 6.31 |
| O=C(N1CCC=C[C@@H]1COCc1ccccc1)n1cc(-c2ccc(-c3ccccc3)cc2)nn1 | 94 | 25.1 | 12.6 |
